Published values from different studies.
Protocols differ between the studies behind these lines.
Cell line: MCF7
Effect on: cell growth or viability

COc1cccc(C(c2c(N)nc(SCC(N)=O)[nH]c2=O)c2c(N)nc(SCC(N)=O)[nH]c2=O)c1
IC50 (MTT; 72 h): > 100 µM

O=C(NC(=S)NC1CCCCC1)c1ccc2ccccc2c1
IC50 (48 h): 5.22 µM

CC(C)(C)c1ccc(S(=O)(=O)NN=Cc2cn(CCN3CCOCC3)c3ccccc23)cc1
IC50 (MTT; 48 h): 67.8 µM

c1cnc2c(c1)ccc1cccnc12
IC50 (MTT; 48 h): > 50 µM

FC(F)(F)c1cccc(Nc2ncnc3ccc(-c4ccc(Cl)cc4)cc23)c1
IC50 (MTT; 24 h): 12.3 µM

COc1cccc(C(=O)O[C@@H]2CN3Cc4c(cc5c(c4OC)OCO5)[C@@]24C=C[C@H](OC)C[C@@H]34)c1
IC50 (WST-1): > 10 µM

COc1cccc2c1C(=O)c1c(O)c3c(c(O)c1C2=O)C[C@@](O)(C(=O)CO)C[C@@H]3O[C@H]1C[C@H](N)[C@H](O)[C@H](C)O1
IC50 (MTT; 72 h): 0.74 µM

c1cncc(-c2nc3ccccc3[nH]2)c1
IC50 (MTT; 48 h): > 100 µM

COc1cccc2c1C(=O)c1c(O)c3c(c(O)c1C2=O)C[C@@](O)(C(=O)CO)C[C@@H]3O[C@H]1C[C@H](N)[C@H](O)[C@H](C)O1
IC50 (MTT; 48 h): 3.1 µM

COc1cc2ncnc(Nc3ccc(F)c(Cl)c3)c2cc1NC(=O)N/N=C/c1cccn1CCCN(C)C
IC50 (MTT; 72 h): 1.26 µM

Oc1cccc(-c2ccc3ncnc(Nc4cccc(C(F)(F)F)c4)c3c2)c1
IC50 (MTT; 24 h): 18.1 µM

CCN(CC)C/C=N/NC(=O)Nc1cc2c(Nc3ccc(F)c(Cl)c3)ncnc2cc1O[C@H]1CCOC1
IC50 (MTT; 72 h): 2.34 µM

COc1ccc(-c2ccc3ncnc(Nc4cccc(C(F)(F)F)c4)c3c2)cc1
IC50 (MTT; 24 h): 11.7 µM

COc1cc2ncnc(Nc3ccc(F)c(Cl)c3)c2cc1NC(=O)N/N=C/CN1CCCCC1
IC50 (MTT; 72 h): 6.42 µM

Cc1ccc2nc(-c3ccc(N(C)C)cc3)[nH]c2c1
IC50 (MTT; 48 h): 47.7 µM

Oc1ncnc2cc(Nc3nc(-c4ccc(Br)cc4)cs3)ccc12
IC50 (MTT): 4.92 µM

CSc1nc(NC(=S)NCCc2ccccc2)n(-c2ccc(C(=O)O)cc2)n1
IC50 (MTT): 15.6 µM

O=c1c(O)c(-c2ccc(O)cc2)oc2cc(O)cc(O)c12
IC50 (WST-1; 48 h): 27.2 µM

CC(=O)CC(=O)[c-]1cccc1.[Fe+2].c1cc[cH-]c1
IC50 (MTT; 96 h): 54 µM

O=C(/N=c1\scc(-c2ccccc2)n1C1CCCCC1)c1ccc2ccccc2c1
IC50 (48 h): 17.3 µM

O=C(/C=C/c1ccccc1)c1ccccc1
IC50 (resazurin; 72 h): > 50 µM

O=C(NC(=S)NCc1ccccc1)c1ccc2ccccc2c1
IC50 (48 h): 4.99 µM

Oc1cccc(-c2nc3ccccc3[nH]2)c1
IC50 (MTT; 48 h): > 100 µM

O=C(N/N=C/c1cccn1CCN1CCCCC1)Nc1cc2c(Nc3ccc(F)c(Cl)c3)ncnc2cc1O[C@H]1CCOC1
IC50 (MTT; 72 h): 2.41 µM

O=[N+]([O-])c1ccc(-c2nc3ccccc3n2Cc2ccccc2)cc1
IC50 (MTT): 9.56 µM

Nc1ccc(-c2csc(Nc3ccc4c(O)ncnc4c3)n2)cc1
IC50 (MTT): 8.29 µM

COc1cccc2c1C(=O)c1c(O)c3c(c(O)c1C2=O)C[C@@](O)(C(=O)CO)C[C@@H]3O[C@H]1C[C@H](N)[C@H](O)[C@H](C)O1
IC50 (MTT): 19.7 µM

COc1cc2ncnc(Nc3ccc(F)c(Cl)c3)c2cc1NC(=O)N/N=C/c1cccn1CCN(C)C
IC50 (MTT; 72 h): 3.21 µM

Cc1ccc2nc(-c3cccnc3)[nH]c2c1
IC50 (MTT; 48 h): 51.1 µM

O=S(=O)(NN=Cc1cn(CCN2CCOCC2)c2ccccc12)c1ccccc1
IC50 (MTT; 48 h): 73.2 µM

CC[C@H](C)C(=O)O[C@H]1C[C@H](O)C=C2C=C[C@H](C)[C@H](CC[C@@H](O)C[C@@H](O)CC(=O)O)[C@H]21
IC50 (SRB; 72 h): 98 µg/mL

Cc1cc(C)n(-c2nc(Nc3ccc(Br)cc3)nc(N3CCOCC3)n2)n1
IC50 (MTT; 72 h): 4.53 µM

Fc1ccc(-c2nc3ccccc3[nH]2)cc1
IC50 (MTT; 48 h): 68 µM

COc1cc2ncnc(Nc3ccc(F)c(Cl)c3)c2cc1NC(=O)N/N=C/c1cccn1CCCN1CCN(C)CC1
IC50 (MTT; 72 h): 2.43 µM

COc1ccc(-c2nn(-c3ccc(S(C)(=O)=O)cc3)cc2C=N/N=c2\[nH]c(-c3ccc([N+](=O)[O-])cc3)cs2)cc1
IC50 (MTT; 48 h): 2.15 µM

CC(C)C(=O)Nc1ccc([N+](=O)[O-])c(C(F)(F)F)c1
IC50 (CCK-8; 48 h): 39 µM

CN(C)C/C=C/C(=O)Nc1cc2c(Nc3ccc(F)c(Cl)c3)ncnc2cc1O[C@H]1CCOC1
IC50 (MTT; 72 h): 1.8 µM

O=C(/C=C/c1ccc(O)c(O)c1)O[C@@H]1C[C@](O)(C(=O)O)C[C@@H](O)[C@H]1O
IC50 (WST-1; 48 h): 9.5 µM

CC(C)NCC(O)COc1cc2ccccc2cc1OCC(O)CNC(C)C (stereo not shown)
IC50 (MTT; 72 h): > 75 µM

COCO[C@H]1C[C@H]2OC(C)(C)OC[C@]23[C@@H]2[C@@H](CC[C@]3(O)C1)[C@@]1(OCOC)CC[C@H](CO)[C@@]1(C)C[C@H]2OCOC
IC50 (resazurin; 72 h): > 100 µM

CSc1nc(/N=C/c2cc([N+](=O)[O-])ccc2O)n(-c2ccc(C(=O)O)cc2)n1
IC50 (MTT): 20 µM

COc1cc2ncnc(Nc3ccc(F)c(Cl)c3)c2cc1NC(=O)N/N=C/c1cccn1CCCN1CCCCC1
IC50 (MTT; 72 h): 2.81 µM

CCOc1ccc(-c2nc3ccccc3[nH]2)cc1
IC50 (MTT; 48 h): > 100 µM

O=C(N/N=C/c1cccn1CCN1CCOCC1)Nc1cc2c(Nc3ccc(F)c(Cl)c3)ncnc2cc1O[C@H]1CCOC1
IC50 (MTT; 72 h): 2.13 µM

C=CCn1c(-c2ccc(Cl)c(Cl)c2)nc2ccccc21
IC50 (MTT): 50 µM

CNc1nc2ccccc2n2c(-c3cccc(OC)c3)cnc12
IC50 (neutral red; 96 h): 0.217 µM
